SMARCA2 activ – SMARCA2 function activation, primary screen | MG213 cells, MMTV-luciferase reporter, dexamethasone, overnight | activation, % at 9.1 µM | 370,000 tested, 1% active; in the data active means activation above about 7.8%;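 further: 0% = vehicle wells and 100% = reference activator wells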
ATG4B inh – inhibitors of human ATG4B cysteine protease. AID 504462. inhibition, % at 8.33 µM. 340,000 tested, 0.51% active. Q9Y4P1. ATG4B cleavage of LC3-PLA2, NBD-HPC fluorescence, 1 h; in the data active means inhibition above about 40%
Target sequence (Q9Y4P1 whole entry, looked up): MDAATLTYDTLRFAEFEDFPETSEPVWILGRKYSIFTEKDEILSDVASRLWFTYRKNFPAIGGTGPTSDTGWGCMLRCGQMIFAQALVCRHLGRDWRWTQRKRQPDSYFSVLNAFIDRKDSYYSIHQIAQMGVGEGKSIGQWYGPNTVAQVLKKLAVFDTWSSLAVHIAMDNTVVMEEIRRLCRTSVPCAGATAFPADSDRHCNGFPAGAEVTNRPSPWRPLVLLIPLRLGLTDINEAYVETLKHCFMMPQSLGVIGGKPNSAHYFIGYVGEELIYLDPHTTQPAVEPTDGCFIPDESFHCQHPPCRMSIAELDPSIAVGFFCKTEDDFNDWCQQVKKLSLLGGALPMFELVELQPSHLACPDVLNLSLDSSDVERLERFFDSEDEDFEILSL
MC4R antag cAMP – antagonists of human melanocortin 4 receptor (MC4R). inhibition, % at 6.5 µM. 360,000 tested, 0.48% active. AID 540295. MC4R-expressing cells, MTII-stimulated cAMP, LANCE TR-FRET;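 active means inhibition above its plate's cutoff, the mean of tested wells on that plate plus 3 SD, cut at about 29% in these data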;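 further: 0% = Melanotan II alone and 100% = Melanotan II plus saturating MCL0020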
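Assay system: U2OS cells stably expressing human melanocortin 4 receptor (MC4R) / Dosing: 6.5 µM / Timing: compound 30 min, challenge 1 h, detection 1 h / Measured by: Eu-cAMP/anti-cAMP TR-FRET, emission 671 nm / Replicates: singlicate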
MC4R barr agon – activates human MC4R beta-arrestin recruitment; P32245; 360,000 tested, 0.98% active; U2OS MC4R beta-arrestin complementation, luminescence; percent of melanotan II response, DMSO zero; activation, % at 8.9 µM;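 active means activation above a per-plate cutoff, the mean activation of sample wells on that plate plus 3 SD, cut at about 8% in these data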
MPTP block – permeability transition pore inhibition; inhibition, % at 10 µM; isolated mouse mitochondria, Ca2+ swelling absorbance, 30 min; 360,000 tested, 1.4% active;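 active means inhibition of 50% or more, scaled per plate between neutral and stimulator controls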;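 further: 0% = DMSO wells given calcium and 100% = 1 mM EGTA wells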
U2OS cAMP counter – nonselective cAMP signaling inhibitor, MC4R antagonist counter-screen | 1,600 tested, 26% active | shares compounds with MC4R antag cAMP | inhibition, % at 6.5 µM | parental U2OS, forskolin cAMP, LANCE TR-FRET;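 active means mean inhibition over triplicates above the low-control well mean plus 3 SD, set per campaign, cut at about 13% in these data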;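 further: signal is single emission at 671 nm which falls as cellular cAMP rises; 0% = forskolin-stimulated wells and 100% = buffer without forskolin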
MC4R antag conf – human MC4R cAMP antagonism confirmation; shares compounds with MC4R antag cAMP; MC4R-expressing cells, MTII-stimulated cAMP, TR-FRET; inhibition, % at 6.5 µM; 1,600 tested, 27% active; AID 602195; in the data active means inhibition above about 29%;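 further: 0% = agonist stimulated wells alone and 100% = agonist stimulated wells plus saturating reference antagonist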
* hit, by the source's call; · = not tested or not shown. Rows were chosen to be rich in hits. Some 4.1% of all compounds tested hit in one or more screens of this group.

SMILES	SMARCA2 activ	ATG4B inh	MC4R antag cAMP	MC4R barr agon	MPTP block	U2OS cAMP counter	MC4R antag conf
Cc1ccc(-c2nn(-c3ccccc3)cc2C(=O)Nc2ccc(C(=O)O)cc2)cc1	-1	8	33*	1	1	2	-5
Cc1ccccc1C(=O)NNC(=O)c1ccoc1C	-2	-7	-3	2	0	·	·
Cc1cc(=O)n2[nH]c(-c3ccccc3Cl)cc2n1	3	-7	2	-2	-1	·	·
C=CCN(CC#Cc1ccccc1)Cc1ccc(OC)cc1	-2	·	·	·	·	·	·
CCOC(=O)c1ccc(NC(=O)Nc2cccc(C)n2)cc1	-1	0	16	2	5	·	·
COc1ccc(OC)c(CN2C(=O)CSCCC2(C)c2nnnn2C2CCCC2)c1 (stereo not given)	0	·	·	·	·	·	·
O=C(Nc1ccccc1C(=O)N1CCCC1)c1ccc(Cl)c([N+](=O)[O-])c1	0	2	36*	2	1	5	25
CCOC(=O)c1sc(NC(=O)CCN2CCN(CC)CC2)c(C(=O)OCC)c1C	4	-10	42*	-4	-1	7	26
CC(NC(=O)c1ccc(OC2CCN(Cc3ccccn3)CC2)cc1)c1nccs1 (stereo not given)	2	3	29*	0	2	-1	-5
Cc1sc2nc(CN3CCOCC3)nc(Cl)c2c1C	-1	8	32*	-2	1	11	28
NC(=O)COC(=O)CC1CC2CCC1C2 (stereo not given)	-1	-8	1	-2	0	·	·
CCn1c2ccccc2c2cc(NC(=O)COC(=O)c3ccc(F)cc3Cl)ccc21	-5	·	·	·	·	·	·
CCN(C(=O)CSc1n[nH]c(-c2cccs2)n1)C1CCS(=O)(=O)C1 (stereo not given)	-5	3	30*	-1	1	-4	-3
COc1ccc(C(C)=O)cc1Cn1c(=O)cc(C)[nH]c1=O	-1	-3	30*	1	-1	-2	-9
Cc1cc(S(=O)(=O)c2ccc(Cl)cc2)nc(S(=O)(=O)c2ccc(Cl)cc2)c1C#N	-5	·	39*	-4	-2	29*	28
COc1cc(OC)cc(OC(=O)C2CCN(C(=O)c3ccc(Cl)cc3)CC2)c1	0	-4	29*	2	-2	6	7
CCOC(=O)CC[C@@H]1CC[C@]2(CCCN(Cc3nccs3)C2)O1	-4	·	·	·	·	·	·
Cc1cccc(-n2c(O)c(C=Nc3cc(O)ccc3C)c3ccccc3c2=O)n1	-2	-9	31*	1	1	2	0
COc1ccc(CC(=O)Oc2ccc(F)c(F)c2)cc1S(=O)(=O)N1CCOCC1	-2	9	35*	-1	0	13	18
O=S(=O)(c1cccs1)N1CCCc2nc(-c3ccc(F)cc3)ccc21	-8	·	·	·	·	·	·
COCC(=O)Oc1cc(-c2ccc(C)cc2C)c(OC(=O)COC)c(-c2ccc(C)cc2C)c1	-1	·	30*	0	45	8	6
Cc1ccc(NC(=O)c2cccc3c2-c2ccccc2C3=O)c(C)c1	-4	·	·	·	·	·	·
COC(=O)C1=C(C)N(C)C(=NCc2ccc3c(c2)OCO3)NC1c1ccc(Cl)cc1 (stereo not given)	-6	·	·	·	·	·	·
CCCC[C@H](C(=O)N(CC)c1ccccc1)[C@@H](O)c1ccc(Cl)cc1	-3	·	·	·	·	·	·
CC(=O)Nc1ccc(C=NNc2ccc(S(=O)(=O)Nc3ccccc3C(=O)O)cc2[N+](=O)[O-])cc1	-4	11	-12	-3	1	·	·
SMILES	SMARCA2 activ	ATG4B inh	MC4R antag cAMP	MC4R barr agon	MPTP block	U2OS cAMP counter	MC4R antag conf
COc1ccc(/C=N/Nc2cc(N(C)C)nc(N(C)C)n2)cc1	-3	-2	4	1	2	·	·
O=C1c2ccccc2C(=O)N1SC1CCCCC1	1	6	29*	3	2	8	25
Oc1ccc2ccccc2c1/C=N/Nc1ccccc1	-1	7	-1	3	2	·	·
CCc1ccc(NS(=O)(=O)c2ccc(OC)c3ncccc23)cc1	0	-3	8	-2	-1	·	·
CCN(CC)S(=O)(=O)c1ccc(OC)c(NC(=O)COc2ccc3c(C)cc(=O)oc3c2)c1	-1	-15	114*	-1	3	96*	168*
C[C@H](CO)N1C[C@H](C)[C@@H](CN(C)C(=O)NC2CCCCC2)Oc2c(NC(=O)Nc3ccc(C(F)(F)F)cc3)cccc2C1=O	-2	-11	30*	0	1	2	18
O=C1NC[C@H](Cc2ccccc2)N(CCc2cc(C(F)(F)F)cc(C(F)(F)F)c2)C1=O	0	·	·	·	0	·	·
Cc1ccc(NC(=O)C2=C(c3ccccc3)S(=O)(=O)CCS2(=O)=O)cc1	-8	-3	61*	0	-1	50*	44*
O=C(Nc1ccc2ccccc2c1)NC1CCCCN(Cc2cccc(Cl)c2)C1=O (stereo not given)	1	·	·	·	·	·	·
Clc1ccccc1C=NNc1ccccn1	7	4	-2	3	1	·	·
CCN(C[C@H]1[C@@H](c2ccc(C3=CCCC3)cc2)[C@H](CO)N1Cc1ccccn1)S(=O)(=O)c1ccccc1[N+](=O)[O-]	-3	·	·	·	·	·	·
C=C(C)CNC(=S)N/N=C/c1ccc([N+](=O)[O-])cc1	-1	5	30*	0	3	-1	2
COc1ccccc1N(C)S(=O)(=O)c1ccc(C(=O)OCC(=O)c2c[nH]c3ccccc23)cc1	-4	8	39*	4	2	5	5
CCCOc1ccc(-c2c(C(=O)N/N=C/c3ccccc3)nnn2-c2nonc2N)cc1	-5	2	30*	0	1	6	10
Cc1[nH]c2ccccc2c1CCN(Cc1cccs1)C(=O)Nc1cccc2c1OCO2	-3	·	·	·	·	·	·
Cc1cc(C(=O)COc2cc(F)ccc2[N+](=O)[O-])c(C)n1CC1CCCO1 (stereo not given)	-3	-2	33*	3	0	12	25
Cc1ccc2[nH]c3c(=S)nc[nH]c3c2c1	1	-1	48*	-2	2	13	11
O=C(C(=O)N1CCC(CNS(=O)(=O)c2cccc(C(F)(F)F)c2)CC1)c1cc2ccccc2o1	-4	·	·	·	·	·	·
O=C(NC1CCCCN(Cc2cccc(Cl)c2)C1=O)c1ccc2ccccc2c1 (stereo not given)	2	·	·	·	·	·	·

Screening results (PubChem BioAssay)
